From PubChem BioAssay
Hits are enriched below; roughly 1.7% of the tested compounds scored in any of these assays.
Scp1 inh – Scp-1 (human) phosphatase inhibition; Recombinant Scp1, phosphopeptide, malachite green phosphate absorbance; actives 0.88% (n = 340,000); inhibition, % at 20 µM; AID 493091;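 active means inhibition above about 50% at 20 µM, limit read from the data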;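 further: plate controls were DMSO wells with enzyme for no effect and wells lacking enzyme for full effect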
Target sequence (Q9GZU7 76-261 limits assumed): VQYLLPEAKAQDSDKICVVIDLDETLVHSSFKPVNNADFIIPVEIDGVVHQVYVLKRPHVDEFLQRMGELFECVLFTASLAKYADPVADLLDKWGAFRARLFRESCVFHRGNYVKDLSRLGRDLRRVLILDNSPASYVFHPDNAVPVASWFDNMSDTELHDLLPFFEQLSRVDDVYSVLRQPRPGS
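Times: enzyme reaction 45 min at room temperature, colour 5 min, stabilisation 30 min. Material: SCP-1 catalytic fragment, aa 76-261. Medium: Acidic Tris acetate buffer with magnesium and detergent. Signal: colorimetric free-phosphate detection, absorbance 630 nm. Read-out basis: % inhibition of SCP-1 phosphate liberation. Reagent: Phosphorylated 17-residue peptide substrate.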
DNMT1 block – inhibitors of human DNMT1. P26358. DNMT1 molecular beacon, Hinp1I cleavage, fluorescence. inhibition (reported as % activation of signal), % at 10 µM. actives 0.83% (n = 360,000). AID 588458; in the data active means inhibition above about 50%
SUMO1-SIM PPI – modulators of human SUMO1-mediated protein-protein interactions; actives 0.33% (n = 360,000); SUMO1 binding to a labelled peptide, TR-FRET, 1 h; AID 602429; inhibition, % at 20 µM; in the data active means inhibition above about 37%
Target sequence (P63165 whole entry, looked up): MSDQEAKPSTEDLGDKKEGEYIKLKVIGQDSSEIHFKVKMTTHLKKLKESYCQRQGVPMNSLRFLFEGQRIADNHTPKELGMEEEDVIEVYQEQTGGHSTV
LMPTP inh – LMPTP (human) inhibition; P24666; recombinant LMPTP-A, OMFP fluorogenic substrate, fluorescence intensity; inhibition, % at 20 µM; actives 0.22% (n = 360,000);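 active means compounds that cut the enzyme signal by at least half of the control window in the single-dose screen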;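 further: plate controls were DMSO wells with enzyme plus substrate for no effect and substrate without enzyme for full effect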
Target sequence (P24666 whole entry, looked up): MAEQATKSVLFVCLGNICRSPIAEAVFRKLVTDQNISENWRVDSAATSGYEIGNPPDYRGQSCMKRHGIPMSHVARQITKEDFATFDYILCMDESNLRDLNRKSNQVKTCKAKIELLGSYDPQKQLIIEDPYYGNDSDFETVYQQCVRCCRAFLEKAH
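test system = LMPTP-A | amount = 0.625 nM LMPTP-A final | reagent = fluorogenic phosphatase substrate OMFP at 400 µM final | incubation = 50 min at room temperature | benchmarks = no-enzyme low control, uninhibited high control | medium = Bis-Tris pH 6.0, DTT, detergent | signal = fluorescence intensity of OMFP turnover product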
STEP block – blocks human striatal-enriched tyrosine phosphatase; P54829; recombinant STEP, OMFP fluorogenic substrate, fluorescence; inhibition, % at 20 µM; actives 0.25% (n = 360,000);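 active means inhibition at 20 µM, scaled per plate between control wells, above about 37%, limit read from the data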;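 further: 0% = DMSO with enzyme and substrate and 100% = substrate only without enzyme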
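Material: STEP (striatal-enriched tyrosine phosphatase) enzyme, cell-free | Medium: 50 mM Bis-Tris pH 6.0 with 2.5 mM DTT and 0.005% Tween 20 | Read-out: Percent inhibition scaled to no-enzyme and uninhibited-enzyme controls, plate-pattern corrected | Signal: Fluorescence read at 480 nm ex / 540 nm em | Times: 20 min reaction, room temperature, in the dark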
DNMT1 confirm – confirmation of human DNMT1 inhibitors; shares compounds with DNMT1 block; DNMT1 molecular beacon HinP1I cleavage, fluorescence; inhibition, % at 10 µM; actives 8% (n = 2,300);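 active means average inhibition of at least 30% in the single-concentration confirmation test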
DNMT1 interf – shows spectral interference in the DNMT1 beacon assay; DNMT1 molecular beacon spectral interference counterscreen, fluorescence 485/520; actives 1% (n = 2,300); activation (fluorescence interference), % at 10 µM; shares compounds with DNMT1 block; AID 602387;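 active means activation of at least 30% at 10 µM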;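 further: DNMT1 catalytic domain with a HinP1I cleavage step and a FAM/dabcyl DNA beacon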
* marks the source's active call; other numbers are inactive results; / = not tested or not shown.

SMILES	Scp1 inh	DNMT1 block	SUMO1-SIM PPI	LMPTP inh	STEP block	DNMT1 confirm	DNMT1 interf
O=C(NCc1ccco1)c1sc(=S)n2c1[nH]c(=O)c1ccccc12	47	-1	8	1	19	/	/
N#C/C(=C/c1ccc(-c2ccc([N+](=O)[O-])cc2)o1)C(=O)Nc1nc(-c2cccs2)cs1	5	87*	-25	11	3	1	-3
CSc1ncccc1C(=O)OCC(=O)Nc1cccc(S(=O)(=O)N2CCOCC2)c1	-12	-1	-4	0	-1	/	/
Cn1ncc(N=Cc2c(O)ccc3ccccc23)c1C(=O)Nc1cccc(Cl)c1	-7	51*	-6	3	0	7	0
CCn1c2ccccc2c2nnc(SCC(N)=O)nc21	-1	-1	-10	-1	2	/	/
N#C/C(=C\c1ccc(-c2ccccc2Cl)o1)C(=O)Nc1nc2ccccc2s1	-3	88*	13	4	1	12	-7
CCC1(c2ccc(F)cc2)NC(=O)N(CC(=O)N2CCN(C(=O)c3ccco3)CC2)C1=O (stereo not drawn)	0	-4	2	-1	1	/	/
COc1cc(/C=N/NC(=O)c2cc(-c3ccc4c(c3)OCO4)n[nH]2)ccc1O	-1	1	6	1	-1	/	/
O=C(C[C@H]1C/C=C\C[C@@H](Cc2ccc(F)cc2)C(=O)O[C@@H](c2ccccc2)CNC1=O)N[C@@H](CO)Cc1ccccc1	-2	37	6	0	0	/	/
CC(=O)N1CCN(c2ccc(NC(=O)C(c3ccccc3)c3ccccc3)cc2)CC1	-2	1	3	0	0	/	/
O=C(N/N=C/c1cc(Cl)ccc1O)c1ccc(Br)cc1	98*	81*	5	72*	91*	9	4
Cc1ccc(-c2nc3cccnc3o2)cc1NC(=O)COc1ccc(Cl)cc1C	3	73*	19	2	5	2	-7
Cc1cccc2c(SCC(=O)NCC3CCCO3)nc(-c3ccc(F)cc3)nc12 (stereo not drawn)	0	47	-2	-1	-2	5	-4
Cc1cc(Br)cn2c(Cc3ccsc3)c(-c3ccco3)nc12	/	52*	8	6	1	3	2
CCOC(=O)c1c(S(=O)(=O)N2CCCC(C(=O)Nc3ccc(C)cn3)C2)c(C)n(C)c1C (stereo not drawn)	-3	0	2	-2	-1	/	/
O=C(Nc1ccc(N2CCCC2)cc1)c1ccc2ccccc2c1	-3	61*	1	7	7	3	2
Brc1ccc(C2=Nn3c(nnc3-c3cccnc3)SC2)s1	4	62*	-8	38	36	0	-5
Cc1ccccc1/C=N/Nc1nc2ccccc2[nH]1	-1	4	-6	4	1	/	/
COC(C[C@@H](O)C[C@H](O)COCc1ccccc1)OC	4	5	4	0	-4	/	/
Cc1ccsc1/C=N/N=C/c1sccc1C	-2	56*	-10	2	2	4	3
Cc1c(NC(=O)CSc2nnc(-c3ccncc3)n2C)c(=O)n(-c2ccccc2)n1C	/	-3	-24	-2	-1	/	/
Cc1cc2cc(CNC(=O)Cc3ccc([N+](=O)[O-])cc3)ccc2n1C	-6	56*	-17	17	1	1	8
Cc1cc(SCC(=O)N2CCCC2=O)nc2c(C)cccc12	-4	80*	-2	1	-1	3	-1
COc1ccc(C)cc1NC(=O)CN(Cc1nnc(-c2ccc(Cl)cc2)o1)C1CCCC1	-2	59*	0	9	7	0	-2
Cc1ccc2[nH]c(O)c(N=NC(=O)CCc3ccccc3)c2c1Br	-8	0	2	2	-3	/	/
SMILES	Scp1 inh	DNMT1 block	SUMO1-SIM PPI	LMPTP inh	STEP block	DNMT1 confirm	DNMT1 interf
Cn1nc(C(=O)NCc2ccccc2)c2c1-c1ccccc1S(=O)(=O)C2	-5	1	5	0	0	/	/
CCn1cc(C(=O)NCc2ccccc2)c(=O)c2cc(F)c(N3CCN(C(=O)c4ccco4)CC3)cc21	4	-9	13	6	2	/	/
COc1cc(OC)cc(-c2c(-c3cccs3)c3cc(-c4ccc(C(N)=O)cc4)ccc3n2C)c1	1	54*	-17	0	-1	1	2
COc1ccc(/C=C2\C(=O)NC(=O)c3ccccc32)cc1OC	0	74*	8	10	7	-2	1
Cc1ccc(C(=O)Nc2ccc(Nc3ccccc3)cc2)cc1C	-24	-25	1	3	1	/	/
C=C(Cl)COc1ccc2c(CC)cc(=O)oc2c1	-8	5	0	1	-1	/	/
CCOC(=O)c1c(NC(=O)c2cc(-c3ccc(Cl)s3)nc3ccccc23)sc(C(N)=O)c1C	9	56*	2	21	6	13	-1
COc1ccc(Cc2c(-c3ccco3)nc3ccc(Br)cn23)c(C)c1	/	102*	5	20	4	13	2
CCCCC(=O)Nc1ccc(N2CCCC2)cc1	-4	77*	-7	9	4	1	3
CC1CCN(S(=O)(=O)c2ccc(NC(=O)Cn3nnc(-c4ccccc4)n3)cc2)CC1	-3	56*	2	0	3	5	9
COc1ccc(CC2(CO)CCN(S(=O)(=O)c3c(C)nn(C)c3Cl)CC2)cc1	6	-36	-4	-1	-3	/	/
CCC(CO)Oc1cc(NC(=O)c2ccc(F)cc2)c2ncn(C(C)C)c2c1 (stereo not drawn)	-3	0	1	0	-2	/	/
CC(Oc1ccc(F)cc1)C(=O)Nc1cccc(S(=O)(=O)N(C)c2ccccc2)c1 (stereo not drawn)	/	1	0	1	-2	/	/
Cc1ccc(/C=N/n2c(-c3cccnc3)n[nH]c2=S)s1	6	2	-4	0	0	/	/
Cc1noc(C)c1CCC(=O)N1CCCC(N2CCN(c3ccc(F)cc3)CC2)C1 (stereo not drawn)	1	86*	1	-1	1	3	6
NNC(=O)c1[nH]c(-c2ccccc2)cc1-c1ccccc1	2	68*	-2	2	1	4	5
O=C1c2ccccc2CN1C(CO)Cc1ccccc1 (stereo not drawn)	-16	0	6	-2	-5	/	/
CN(C)c1ccc(/C=N/NC(=O)c2cc(=O)[nH]c3ccccc23)cc1	0	1	-17	3	0	/	/
